From article PMC3870048 (Pharmaceutical research, 2013)
Converted amounts (≈) assume the structure as drawn. Like-named read-outs stand apart in the source and are kept apart here.

Assays:
[1] = Stability of codrugs in 0.3 M acetate buffer pH 5.0 at 32°C; format: physicochemical; settings: 0.3 M acetate buffer pH 5.0, 32°C
Method in brief: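 Codrug was predissolved in ACN and spiked into prewarmed buffer (<1% ACN). 100 μl aliquots were taken at intervals, quenched with 900 μl ACN and held at -80°C. Analysis was by C18 HPLC-UV with ACN:acidic aqueous (70:30, pH 3.0) mobile phase and standards of 100–10,000 ng/ml. Data were fit to pseudo first-order kinetics; triplicate.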

[2] = in 43% PG, 43% ethanol containing solution; data previously reported; cited from earlier work
[3] = earlier proof of concept study; cited from earlier work
[4] = In vitro diffusion studies across microneedle-treated skin; format: in vitro ADME, Yucatan miniature pig; settings: skin at end of 48 h diffusion experiment
Method in brief: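 Yucatan minipig skin, dermatomed 1.4-1.8 mm, pierced 20 times with a 5-needle array (100 pores per 0.95 cm2 area). Flow-through cells held at 32°C. Donor: 250 μl of excess drug in 0.3 M acetate pH 5.0 with 10% PG. Receiver: pH 7.4 water with 20% ethanol, 1.5 ml/h. At 48 h the permeation area was minced and extracted overnight in 10 ml ACN at 32°C, then analysed by HPLC; n≥3.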

[5] = Donor solution solubility determination; format: physicochemical; settings: saturation solubility in 0.3 M acetate buffer pH 5.0 containing 10% propylene glycol, 32°C

SMILES	Pseudo first order rate constant (k) [1]	Stability (approx. half-life) [1]	Solubility [2]	formulation half-life [3]	NTX and DIC (parent drugs) in the skin [4]	Solubility [5]
O=C(Cc1ccccc1Nc1c(Cl)cccc1Cl)O[C@@H]1CC[C@@]2(O)[C@H]3Cc4ccc(O)c5c4[C@@]2(CCN3CC2CC2)[C@H]1O5 [Codrug II]	0.0052 days ^−1	130.88 ± 4.94 days	–	–	–	–
O=C(Cc1ccccc1Nc1c(Cl)cccc1Cl)Oc1ccc2c3c1O[C@H]1C(=O)CC[C@@]4(O)[C@@H](C2)N(CC2CC2)CC[C@]314 [Codrug I]	0.0803 days ^−1	8.72 ± 1.05 days	7.23 mM (≈ 4480 µg/mL)	96 to 120 h	quantifiable	–
Cl.O=C(Cc1ccccc1Nc1c(Cl)cccc1Cl)Oc1ccc2c3c1O[C@H]1C(=O)CC[C@@]4(O)[C@@H](C2)N(CC2CC2)CC[C@]314 [Codrug I (hydrochloride salt)]	–	–	–	–	–	83.8 ± 15.4 mM
